# Assay results taken from publication PMC3276733 (Journal of Medicinal Chemistry, 2012).
# Like-named read-outs stand apart in the source and are kept apart here.
# Columns and labels:
# tadpoles [1] = conditions: cited from earlier work
# [2] = biological target: rat α1β2γ2L GABAA receptors expressed in Xenopus laevis oocytes (Rattus norvegicus, UniProt P62813); assay type: cell-based; conditions: 2 μM GABA, compound up to 10 μM
# Summary of the method: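 Rat α1, β2, γ2L cRNA (equal parts, 20-40 ng total) injected into defolliculated stage V-VI oocytes, which were held at 18 °C in supplemented ND96 (pH 7.4) and recorded 2-5 days later. Two-electrode voltage clamp at −70 mV. Response was the current ratio with/without compound, against 2 μM GABA. Direct gating: 10 μM compound without GABA, as a ratio to the 2 μM GABA current. ≥4 oocytes; SEM.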
# [3] = biological target: α1(Q241L)β2γ2L GABAA receptors (Rattus norvegicus, UniProt P62813, Q268L); assay: Potentiation of GABA currents in oocytes expressing the steroid-insensitive α1; assay type: cell-based; conditions: GABA 2 TM, −70 mV, 4 WT and 4 mutant oocytes
# tadpoles [4] = assay: Tadpole loss of righting reflex; assay type: in vivo; conditions: loss of swimming reflex; None = all tadpoles had a swimming response at 10 μM
# [5] = read-out: tadpole LRR EC50, loss of righting reflex, literature values ref 14
smiles,measurement,setting,value
"C[C@@]12CC[C@H](O)C[C@H]1CC[C@@H]1[C@@H]2CC[C@@]2(C)C(=O)CC[C@@H]12 (single isomer, unassigned) [compound ent-2, ent-androsterone]",EC50,tadpoles [1]; [5],1.42 ± 0.18 µM
"C[C@@]12CC[C@H](O)C[C@H]1CC[C@@H]1[C@@H]2[C@H](OCc2ccccc2)C[C@@]2(C)C(=O)CC[C@@H]12 (single isomer, unassigned) [compound ent-4, (3β,5β,8α,9β,10α,11α,13α,14β)-11-Benzyloxy-3-hydroxyandrostan-17-one]",effect on GABA-mediated currents,[2],weakly inhibit
"C[C@@]12CC[C@H](O)C[C@H]1C[C@@H](OCc1ccccc1)[C@@H]1[C@@H]2CC[C@@]2(C)C(=O)CC[C@@H]12 (single isomer, unassigned) [compound ent-6, (3β,5β,7α,8α,9β,10α,13α,14β)-7-Benzyloxy-3-hydroxyandrostan-17-one]",effect of the α1 Q241L mutation on potentiation of GABA currents,[3]; compound 1 TM,"abolishes, completely or nearly completely"
"C[C@@]12CC[C@H](O)C[C@H]1C[C@@H](OCc1ccccc1)[C@@H]1[C@@H]2CC[C@]2(C)[C@H]1CC[C@]21CO1 (single isomer, unassigned) [compound ent-7, (3β,5β,7α,8α,9β,10α,13α,14β,17α)-Spiro[7-Benzyoxyandrostane-17,2′-oxiran]-3-ol]",effect of the α1 Q241L mutation on potentiation of GABA currents,[3]; compound 0.5 TM,"abolishes, completely or nearly completely"
"C[C@@]12CC[C@H](O)C[C@H]1CC[C@@H]1[C@@H]2CC[C@]2(C)[C@H]1CC[C@]21CO1 (single isomer, unassigned) [ent-3]",EC50,tadpoles [1]; [5],1.08 ± 0.01 µM
"CC(=O)[C@H]1CC[C@H]2[C@@H]3CC[C@H]4C[C@H](O)CC[C@]4(C)[C@H]3CC[C@]12C [compound 1, allopregnanolone]",EC50,"tadpoles [1]; read-out: Tadpole LSR EC50, loss of swimming reflex, literature values ref 27",5.5 ± 0.5 µM
same,EC50,"tadpoles [1]; read-out: tadpole LRR EC50, loss of righting reflex, literature values ref 27",0.42 ± 0.04 µM
same,effect of the α1 Q241L mutation on potentiation of GABA currents,[3]; compound 0.5 TM,eliminates the potentiation
"C[C@]12CC[C@@H](O)C[C@@H]1CC[C@@H]1[C@@H]2CC[C@]2(C)C(=O)CC[C@@H]12 [compound 2, androsterone]",EC50,tadpoles [1]; [5],3.38 ± 0.9 µM
C[C@]12CC[C@@H](O)C[C@@H]1CC[C@@H]1[C@@H]2CC[C@@]2(C)[C@H]1CC[C@@]21CO1 [compound 3],EC50,tadpoles [1]; [5],1.35 ± 0.01 µM
"C[C@]12CC[C@@H](O)C[C@@H]1CC[C@@H]1[C@@H]2[C@@H](OCc2ccccc2)C[C@]2(C)C(=O)CC[C@@H]12 [compound 4, (3α,5α,11β)-11-Benzyloxy-3-hydroxyandrostan-17-one]",effect of the α1 Q241L mutation on potentiation of GABA currents,[3]; compound 1 TM,"abolishes, completely or nearly completely"
"C[C@]12CC[C@@H](O)C[C@@H]1CC[C@@H]1[C@@H]2[C@@H](OCc2ccccc2)C[C@@]2(C)[C@H]1CC[C@@]21CO1 [compound 5, (3α,5α,11β,17β)-Spiro[11-benzyloxyandrostane-17,2′-oxiran]-3-ol]",effect of the α1 Q241L mutation on potentiation of GABA currents,[3]; compound 0.5 TM,"abolishes, completely or nearly completely"
"C[C@]12CC[C@@H](O)C[C@@H]1C[C@H](OCc1ccccc1)[C@@H]1[C@@H]2CC[C@]2(C)C(=O)CC[C@@H]12 [compound 6, (3α,5α,7β)-7-Benzyloxy-3-hydroxyandrostan-17-one]",Tadpole LSR EC50,tadpoles [4],None^e
same,effect on GABA-mediated currents,[2],weakly inhibit
"C[C@]12CC[C@@H](O)C[C@@H]1C[C@H](OCc1ccccc1)[C@@H]1[C@@H]2CC[C@@]2(C)[C@H]1CC[C@@]21CO1 [compound 7, (3α,5α,7β,17β)-Spiro-[7-Benzyloxyandrostane-17,2′-oxiran]-3-ol]",effect on GABA-mediated currents,[2],weakly inhibit
